HDAC3 inhib: inhibitors of human histone deacetylase 3; O15379; actives 0.15% (n = 320,000); inhibition, % at 8.3 µM; AID 2718; recombinant HDAC3, fluorogenic peptide/trypsin coupled, fluorescence; in the data active = inhibition above about 26%, passing the limit was not always enough
Target sequence (O15379 whole entry, looked up): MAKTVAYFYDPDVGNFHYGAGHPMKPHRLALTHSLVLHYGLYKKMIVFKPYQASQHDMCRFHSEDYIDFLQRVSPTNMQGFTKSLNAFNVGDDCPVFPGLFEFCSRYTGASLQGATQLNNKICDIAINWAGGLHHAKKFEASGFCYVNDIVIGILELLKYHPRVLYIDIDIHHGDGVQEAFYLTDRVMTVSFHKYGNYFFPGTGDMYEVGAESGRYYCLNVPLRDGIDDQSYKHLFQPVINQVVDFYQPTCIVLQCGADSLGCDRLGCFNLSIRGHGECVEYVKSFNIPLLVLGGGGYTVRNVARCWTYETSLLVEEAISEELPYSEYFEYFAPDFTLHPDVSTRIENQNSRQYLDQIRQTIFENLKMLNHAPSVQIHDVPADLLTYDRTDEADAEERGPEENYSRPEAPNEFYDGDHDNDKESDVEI
LANA-H2A inh: blocks KSHV LANA binding to histone H2A/H2B | Q9QR71 | cell-free LANA-H2A/H2B peptide, fluorescence polarization | inhibition, % (test concentration not listed) | actives 0.6% (n = 320,000) | AID 2629; in the data active = inhibition mostly above about 10%, no sharp cut-off; inactive = mostly below about 6.7%
T cell HTS: T cell immune modulators affecting CD8 T cell-vesicle binding; 2C CD8+ T cell-vesicle binding, flow cytometry; active compounds read low; response (vesicle binding), % at 7 µM; actives 0.068% (n = 330,000);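 active = response, share of CD8 T cells binding vesicles, and their 90th percentile fluorescence all below set limits, cut at about 80% in these data, passing the limit was not always enough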;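 note: values below 100% mean blocked vesicle binding to the CD8+ T cells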
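incubation = binding step 1.5 h, 37 °C, antibody labelling 20 min, ice | test system = 2C mouse CD8+ T cells | read-out basis = percent CD8+ FL2 mean versus row control | controls = Peptide-free naked vesicles (low) and QL9 vesicles with 0.7% DMSO vehicle (high) | detection = flow cytometry of vesicle-bound cells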
Arr AP2 block: human beta-arrestin and AP2 interaction inhibition | FITC-arrestin peptide / GST-AP2 beads, flow cytometry; AP2 beta2 appendage carries R879A mutation | inhibition, % at 10 µM | actives 0.31% (n = 340,000) | AID 504490;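 active = inhibition above a set limit, near 3 SD of compounds lacking own fluorescence, cut at about 54% in these data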
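System: GST-AP2 R879A bound to glutathione beads, E. coli-expressed. Also added: 50 nM FITC-arrestin peptide. Schedule: compound with beads 12 min RT, then probe 1 h RT. Signal: bead flow cytometry, FITC channel. Read-out basis: percent response.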
Pemphigus Ab inh: inhibitors of pemphigus antibody binding to human desmoglein-3. actives 0.48% (n = 310,000). DSG3-coupled beads, scFv-anti-DSG3-GFP binding, flow cytometry; active compounds read low. binding (percent of control), % at 10 µM;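 active = binding more than 3 SD below its plate's average and above zero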;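 note: hits lower antibody fragment binding to DSG3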
Arr-AP2 CP1: inhibitors of human beta-arrestin and AP2 interaction; shares compounds with Arr AP2 block; GST-AP2 beads, FITC arrestin peptide binding, flow cytometry; GST-fused beta2-adaptin appendage, R879A mutant; inhibition, % at 10 µM; actives 2% (n = 1,300);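 active = inhibition above a set limit, roughly 3 SD of non-fluorescent compound noise, cut at about 38% in these data; inactive = inhibition at or below that limit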;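 note: loss of bead fluorescence from 50 nM FITC arrestin peptide bound to appendage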
GST-FITC bead: GST-GSH bead binding interference, counter-screen. shares compounds with Arr AP2 block. GST-fluorescein binding to GSH beads, fluorescence. inhibition, % at 10 µM. actives 2% (n = 1,300). AID 588338;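 active = inhibition above 50%, about 3 SD of the inhibition seen with non-fluorescent compounds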;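 note: fluorescein maleimide labelled GST captured on 4 micron glutathione beads; higher means more loss of bead fluorescence from quenching or blocked binding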
Hits are given with their value; - = inactive; . = no result shown. An excerpt weighted towards active compounds, which were near 1.5% of everything screened.

SMILES | HDAC3 inhib | LANA-H2A inh | T cell HTS | Arr AP2 block | Pemphigus Ab inh | Arr-AP2 CP1 | GST-FITC bead
COc1cccc(CNC(=O)COC(=O)c2c(C)nn(-c3ccccc3)c2Cl)c1 | - | - | - | - | - | . | .
CC1(C)Cc2c(cnn2-c2ccc(F)cc2)C(NC(=O)C2=CC(=O)CC(C)(C)O2)C1 (stereo not drawn) | . | . | . | . | - | . | .
CC(=O)Nc1ccc(-c2csc(NC(=O)Cc3cccc(F)c3)n2)cc1 | - | - | - | - | - | . | .
Nc1ncnc2c1ncn2[C@@H]1O[C@H](CNC(=O)[C@@H](N)C2CCCCC2)[C@@H](O)[C@H]1O | . | . | . | - | - | . | .
CCCn1c(NC(=O)c2ccc(F)cc2)nc2ccccc21 | - | - | - | - | - | . | .
O=C(O)c1cnn2c(-c3ccccc3)ccnc12 | - | - | - | - | - | . | .
CCOC(=O)C(=NO)C1=CSC2=NNC(C)(C)N12 | . | . | . | . | - | . | .
Cc1ccc(C(=O)NCC(=O)OCC(=O)c2cc(C)n(Cc3ccco3)c2C)cc1 | - | - | - | - | - | . | .
COc1ccc(NC(=O)CCC(=O)c2cc(C)sc2C)cc1 | . | . | . | - | - | . | .
COc1cc2c(cc1NC(=O)COC(=O)c1ccc(C(C)(C)C)cc1)oc1ccccc12 | - | - | - | - | - | - | -
COc1ccc(S(=O)(=O)N2CCCCC2)cc1NC(=O)c1ccc(=O)[nH]c1 | - | - | - | - | - | - | -
CC(C)N(Cc1ccccc1)C(=O)COC(=O)c1ccc(S(=O)(=O)N2CCOCC2)cc1 | - | - | - | - | - | . | .
COc1cc(CN2CCN(C(=O)c3ccccc3F)CC2)cc(OC)c1OC | - | - | - | - | - | . | .
CCOc1cccc(-c2nc3c(s2)CCc2onc(-c4cccc([N+](=O)[O-])c4)c2-3)c1 | - | - | . | - | - | . | .
CSCCC(NC(=O)C1CCC(C)CC1)C(=O)OCC(=O)c1ccc(Cl)cc1 (stereo not drawn) | - | - | - | 106 | 3.8 | - | -
O=C(CSc1nnnn1-c1ccccc1F)Nc1nc2ccccc2s1 | - | - | - | - | - | . | .
COc1cccc(CN(C)c2nc(-c3cccs3)nc3ccccc23)c1 | - | - | - | 55.0 | - | - | -
CCOc1ncccc1C(=O)Nc1ccc(OC)c(S(=O)(=O)N2CCCCC2)c1 | - | - | - | - | - | - | -
COc1ccccc1NS(=O)(=O)c1cc(NC(=O)c2sc3cc(Cl)ccc3c2Cl)ccc1C | - | - | - | 105 | - | - | -
COC(=O)c1cc(OC)c(OC)cc1NC(=O)C(C)Sc1ccc(C)cc1 (stereo not drawn) | - | - | - | - | - | . | .
CCOC(=O)c1cc(-c2ccc(/C=N\n3cnnc3)o2)ccc1Cl | - | - | - | - | - | . | .
CN(NC(=O)COc1ccccc1)C1=NS(=O)(=O)c2ccccc21 | - | - | - | 62 | - | - | -
CCOC(=O)C1=C(COC(=O)CCOc2ccc(OCC)cc2)NC(=O)NC1C (stereo not drawn) | - | - | - | - | . | - | -
O=S(=O)(CCc1nc2ccccc2o1)c1ccc(Cl)c(Cl)c1 | - | - | - | 90.9 | - | - | -
CCCn1c(=S)[nH]c2cc(C(=O)N(CCO)Cc3ccccc3)ccc2c1=O | - | - | - | - | - | . | .
SMILES | HDAC3 inhib | LANA-H2A inh | T cell HTS | Arr AP2 block | Pemphigus Ab inh | Arr-AP2 CP1 | GST-FITC bead
NC(=S)c1ncc(C(F)(F)F)cc1Cl | - | - | - | - | . | . | .
CCN(CC)C(=O)c1cccc(NC(=O)C2=COCCO2)c1 | - | 18 | - | 68 | - | - | -
O=C(Nc1ccc(Br)cc1)c1cccc2c1C(=O)N(C1CCCCC1)C2 | - | - | - | - | - | . | .
Cc1ccc(C(C)(C)NC(=O)C2CCC(=O)N(Cc3ccccc3F)C2)cc1 (stereo not drawn) | - | - | - | - | . | - | -
CCN(CC)C(=O)c1cccc(NC(=O)CC23CC4CC(CC(C4)C2)C3)c1 | - | - | - | - | . | . | .
COc1ccc(NC(=O)CN(C)C(=O)C(NC(=O)c2ccco2)C(C)C)cc1 (stereo not drawn) | . | . | . | 61 | - | - | -
CCOc1ncccc1C(=O)Nc1cc(S(=O)(=O)N2CCCCC2)ccc1OC | . | . | - | - | - | - | -
CCNC(=O)c1ccccc1CCc1ccccc1 | - | - | - | - | - | . | .
Cc1cc(OCC(=O)Nc2nccs2)c2c(C)cc(=O)oc2c1 | - | - | - | 60 | - | - | -
O=C(Nc1ccccc1)c1ccc(S(=O)(=O)N2CCCC2)cc1 | - | - | - | - | - | . | .
CCCC(C)C(=O)Nc1ccncc1 (stereo not drawn) | - | - | - | - | - | . | .
Cc1ccccc1C(=O)NCC(C)NC(=O)c1ccccc1C (stereo not drawn) | - | - | - | - | - | . | .
N#CCCN(C(=O)COC(=O)Cc1c[nH]c2ccccc12)c1ccccc1 | - | - | - | - | - | . | .
CCCCCOc1ccc(NC(=O)CSc2cccc3cccnc23)cc1 | - | - | - | 107.0 | - | - | -
Cc1ccc(C2Nc3cccc4cccc(c34)N2)s1 | - | - | - | 87 | - | - | -
COc1ccc(CNC(=O)c2cc(S(=O)(=O)N3CCCCC3)ccc2Cl)cc1OC | - | - | - | - | - | . | .
CCOc1ccc(NC(=O)CC2S/C(=N/N=C3CCCCCC3)NC2=O)cc1 (stereo not drawn) | - | - | - | - | - | . | .
CC(=O)Nc1ccc(C(=O)COC(=O)c2ccco2)c(F)c1 | - | - | - | - | - | . | .
O=C(C[C@H]1C(=O)N(Cc2ccccc2)C[C@@H]1c1ccc(Br)cc1)Nc1ccc(Br)cc1 | . | . | . | . | - | . | .
CCCC1NC(C(=O)O)Cc2c1[nH]c1ccccc21 (stereo not drawn) | - | - | - | - | - | . | .
COc1ccc2c(c1)c(=O)oc1cc(O)ccc12 | - | - | - | - | - | . | .
Cc1ccc(-c2nc(NC(=O)c3ccc(S(=O)(=O)N(CCC#N)CCC#N)cc3)sc2-c2ccccc2)cc1 | . | . | - | 63.0 | - | - | -
Cc1ccccc1CN1CCC(N2CCC(C(=O)NCC3CCCO3)CC2)CC1 (stereo not drawn) | - | - | - | 65 | - | - | -
COc1ccccc1CNC(=O)COC(=O)c1c(C)nn(-c2ccccc2)c1Cl | . | - | - | 67.0 | - | - | -
